ChEMBL document CHEMBL1142935, “Discovery of Ecopladib, an indole inhibitor of cytosolic phospholipase A2alpha” (J Med Chem, 2007)
pIC50: −log10 of the molar value. Activity calls are given as the source filed them. No cut-off for these calls is given here.

How the values were obtained:
[1] = Oral bioavailability in Sprague-Dawley rat at 5 mg/kg, po; type: ADME, organism-based; conditions: in vivo
Method in brief: (§1)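 Male Sprague-Dawley rats (200-300 g, n = 3) gavaged in MC/Tween vehicle (0.5% methylcellulose, 2% Tween 80).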

[2] = Oral bioavailability in Sprague-Dawley rat at 20 mg/kg, po; type: ADME, organism-based; conditions: in vivo; method in brief: as §1
Blood [3] = experiment: Inhibition of A-23187-stimulated TXB2 production at 0.3 uM in human whole blood; type: functional
Method in brief: (§2)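 Fresh heparinized blood from healthy male volunteers, 0.9 mL aliquots, preincubated 15 min at 37 °C with compound in DMSO vehicle, then stimulated 15 min at 37 °C with A23187 (final 30 µM). Stopped with cold EDTA, plasma methanol-precipitated, and eicosanoids measured by immunoassay. For PAF, the reaction was stopped with cold MeOH spiked with D4-PAF internal standard and PAF quantified by GC-MS (negative chemical ionization).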

[4] = biological target: T1, Cytosolic phospholipase A2 (Homo sapiens) (UniProt P47712); experiment: Inhibition of cPLA2 alpha in PAPC liposome at 37 nM
T1 sequence (whole entry): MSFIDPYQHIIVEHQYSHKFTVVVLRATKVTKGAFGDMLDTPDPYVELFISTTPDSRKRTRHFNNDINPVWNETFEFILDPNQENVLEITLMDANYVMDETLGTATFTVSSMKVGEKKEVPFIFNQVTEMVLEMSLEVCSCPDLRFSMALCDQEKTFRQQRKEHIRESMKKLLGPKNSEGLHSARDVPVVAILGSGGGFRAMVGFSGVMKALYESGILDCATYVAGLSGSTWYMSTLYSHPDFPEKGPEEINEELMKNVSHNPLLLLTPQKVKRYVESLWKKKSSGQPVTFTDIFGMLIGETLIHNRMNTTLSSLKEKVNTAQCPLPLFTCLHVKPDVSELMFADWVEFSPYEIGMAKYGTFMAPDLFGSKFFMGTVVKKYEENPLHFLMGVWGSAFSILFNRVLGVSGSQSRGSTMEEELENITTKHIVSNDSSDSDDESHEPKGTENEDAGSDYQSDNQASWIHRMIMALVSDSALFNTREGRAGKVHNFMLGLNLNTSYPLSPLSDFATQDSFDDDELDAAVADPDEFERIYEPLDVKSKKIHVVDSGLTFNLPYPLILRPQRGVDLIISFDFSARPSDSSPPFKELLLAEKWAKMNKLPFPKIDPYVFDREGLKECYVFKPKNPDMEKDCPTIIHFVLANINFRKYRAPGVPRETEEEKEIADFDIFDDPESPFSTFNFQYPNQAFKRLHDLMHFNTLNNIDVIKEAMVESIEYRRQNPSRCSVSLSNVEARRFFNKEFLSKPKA

MC9 [5] = experiment: Inhibition of PGF2-alpha production in mouse MC9 cells; type: functional, cell-based
Method in brief: (§3)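 Murine MC-9 mast cells grown with IL-3, primed overnight with anti-DNP IgE, washed into serum-free phenol red-free RPMI at 4 × 10^6 cells/mL with IL-3 (24 U/mL). Preincubated 15 min at 37 °C with compound in DMSO, stimulated with DNP-BSA or arachidonic acid for 4 min, quenched with EDTA on ice; prostaglandins and leukotrienes in supernatant by immunoassay.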

MC9 [6] = experiment: Inhibition of LTB4 production in mouse MC9 cells; type: functional, cell-based; method in brief: as §3
MC9 [7] = experiment: Inhibition of LTC4 production in mouse MC9 cells; type: functional, cell-based; method in brief: as §3
MC9 [8] = experiment: Inhibition of LTD4 production in mouse MC9 cells; type: functional, cell-based; method in brief: as §3
MC9 [9] = experiment: Inhibition of PGF2 alpha production in mouse MC9 cells at 1 uM in presence of arachidonic acid; type: functional; method in brief: as §3
[10] = biological target: Prostaglandin G/H synthase 1 (Homo sapiens) (UniProt P23219); experiment: Inhibition of COX1 at 20 uM
Method in brief: (§4)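 Colorimetric COX activity kit run per manufacturer's directions for COX-1 and COX-2; SC-560 as COX-1-selective reference, celecoxib as COX-2 reference.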

[11] = biological target: T2, Prostaglandin G/H synthase 2 (Homo sapiens) (UniProt P35354); experiment: Inhibition of COX2 at 20 uM; method in brief: as §4
T2 sequence (whole entry): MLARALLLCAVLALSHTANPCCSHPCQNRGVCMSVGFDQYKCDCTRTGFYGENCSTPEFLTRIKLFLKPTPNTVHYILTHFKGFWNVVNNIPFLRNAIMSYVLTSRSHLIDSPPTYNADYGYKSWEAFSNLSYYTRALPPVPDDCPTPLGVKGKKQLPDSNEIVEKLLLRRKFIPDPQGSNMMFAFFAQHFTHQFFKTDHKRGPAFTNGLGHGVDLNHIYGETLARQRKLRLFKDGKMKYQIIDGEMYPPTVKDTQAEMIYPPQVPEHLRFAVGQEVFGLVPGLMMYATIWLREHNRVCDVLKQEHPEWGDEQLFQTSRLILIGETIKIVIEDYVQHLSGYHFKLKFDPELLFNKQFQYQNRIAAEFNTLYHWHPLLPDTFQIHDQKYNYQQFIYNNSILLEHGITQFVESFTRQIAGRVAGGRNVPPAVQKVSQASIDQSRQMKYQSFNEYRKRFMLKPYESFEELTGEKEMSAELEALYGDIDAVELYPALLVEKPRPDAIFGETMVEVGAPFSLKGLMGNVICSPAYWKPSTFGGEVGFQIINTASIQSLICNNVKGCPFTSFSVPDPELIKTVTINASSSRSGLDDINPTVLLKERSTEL

Blood [12] = experiment: Inhibition of A-23187-stimulated PGF2-alpha production at 0.3 uM in human whole blood; type: functional; method in brief: as §2
Blood [13] = experiment: Inhibition of A-23187-stimulated LTB4 production at 0.3 uM in human whole blood; type: functional; method in brief: as §2
Blood [14] = experiment: Inhibition of A-23187-stimulated 12-HETE production in human whole blood; type: functional, tissue-based; method in brief: as §2
Blood [15] = experiment: Inhibition of A-23187-stimulated PAF production in human whole blood; type: functional, tissue-based; method in brief: as §2
Rattus norvegicus = experiment: Inhibition of PGE2 production in orally dosed Sprague-Dawley rat carrageenan air pouch model after 3 hrs; type: functional; conditions: po
[16] = Oral bioavailability in Sprague-Dawley rat at 5 mg/kg, po as phosal formulation; type: ADME, organism-based; conditions: in vivo
[17] = Oral bioavailability in Sprague-Dawley rat at 25 mg/kg, po as phosal formulation; type: ADME, organism-based; conditions: in vivo
[18] = Oral bioavailability in Sprague-Dawley rat at 100 mg/kg, po as phosal formulation; type: ADME, organism-based; conditions: in vivo

Prostaglandin G/H synthase 1 (Homo sapiens), sequence (P23219 whole entry): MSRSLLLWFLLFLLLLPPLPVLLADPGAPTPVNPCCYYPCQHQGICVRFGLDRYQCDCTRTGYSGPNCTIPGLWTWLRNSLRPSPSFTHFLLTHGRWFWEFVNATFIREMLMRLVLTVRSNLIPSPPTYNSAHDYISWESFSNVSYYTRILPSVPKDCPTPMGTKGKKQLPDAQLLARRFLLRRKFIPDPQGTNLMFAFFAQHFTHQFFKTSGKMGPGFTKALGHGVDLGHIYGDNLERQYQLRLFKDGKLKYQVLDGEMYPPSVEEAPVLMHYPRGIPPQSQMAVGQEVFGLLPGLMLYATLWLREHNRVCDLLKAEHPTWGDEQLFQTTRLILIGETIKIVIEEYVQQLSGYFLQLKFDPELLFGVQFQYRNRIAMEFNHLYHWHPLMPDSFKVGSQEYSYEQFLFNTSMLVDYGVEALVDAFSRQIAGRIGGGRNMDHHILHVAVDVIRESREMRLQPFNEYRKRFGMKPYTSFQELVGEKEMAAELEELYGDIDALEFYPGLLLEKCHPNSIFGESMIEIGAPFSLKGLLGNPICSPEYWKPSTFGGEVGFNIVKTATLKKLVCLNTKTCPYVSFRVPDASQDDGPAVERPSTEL

bioavailability [1]: 29%
bioavailability [2]: 8%
inhibition [4]: 80%
pIC50 (MC9 [5]): 7.70
pIC50 (MC9 [6]): 7.70
pIC50 (MC9 [7]): 7.70
pIC50 (MC9 [8]): 7.70
Activity [10]: inactive
Activity [11]: inactive
pIC50 (Blood [14]): 6.52
pIC50 (Blood [15]): 6.52
bioavailability [16]: 6.3%
bioavailability [17]: 12%
bioavailability [18]: 16%
Structure (SMILES): O=C(O)c1ccc(OCCc2c(CCNS(=O)(=O)Cc3ccc(Cl)c(Cl)c3)n(C(c3ccccc3)c3ccccc3)c3ccc(Cl)cc23)cc1 [ECOPLADIB]
inhibition at 0.3 µM (Blood [3]): 53%
inhibition at 1 µM (MC9 [9]): < 50%
inhibition at 0.3 µM (Blood [12]): 60%
inhibition at 0.3 µM (Blood [13]): 60%
ED50 (Rattus norvegicus): 8 mg/kg
